# Compound activity: PubChem BioAssay, several laboratories
# MC4R ag barr: agonists of human melanocortin 4 receptor (MC4R) beta-arrestin | activation, % at 8.9 µM | U2OS MC4R beta-arrestin complementation, luminescence; percent of melanotan II response, DMSO zero | 360,000 compounds, 0.98% hits | P32245;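 active = activation above a per-plate cutoff, the mean activation of sample wells on that plate plus 3 SD, cut at about 8% in these data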
# Target sequence (P32245 whole entry, looked up): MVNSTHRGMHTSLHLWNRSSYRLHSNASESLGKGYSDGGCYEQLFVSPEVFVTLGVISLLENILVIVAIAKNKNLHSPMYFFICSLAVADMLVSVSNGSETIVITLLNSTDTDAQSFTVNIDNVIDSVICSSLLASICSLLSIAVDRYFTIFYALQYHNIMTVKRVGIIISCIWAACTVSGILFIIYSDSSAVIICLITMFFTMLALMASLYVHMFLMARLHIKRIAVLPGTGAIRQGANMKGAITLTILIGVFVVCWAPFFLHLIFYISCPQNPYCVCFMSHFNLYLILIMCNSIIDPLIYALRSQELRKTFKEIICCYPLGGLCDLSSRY
# NR2E3 ag-1: agonists of human nuclear receptor NR2E3; Q9Y5X4; GST-NR2E3/biotin-RetCOR TR-FRET, 1536-well; inhibition of corepressor binding, % at 4.78 µM; 320,000 compounds, 0.12% hits; AID 2300;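 active = percent inhibition above the cutoff of mean plus 3 SD of all tested compounds, set per screening campaign, cut at about 20% in these data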
#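 Material: NR2E3–RetCOR corepressor complex | Quantity: 1.35 nM GST-tagged NR2E3 final | Schedule: 5 h at 4 °C | Replication: Singlicate compound wells | Reagent: RetCOR corepressor, biotinylated, 7 nM | Controls: Biotin wells as high control, 0.6% DMSO wells as low control | Signal: TR-FRET, Eu(K)-anti-GST donor, streptavidin-D2 acceptor, ex 340, em 617/671 nm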
# NR2E3 ag-2: activates human NR2E3 receptor. CHO-S Gal4-NCOR/VP16-NR2E3 two-hybrid, luciferase. inhibition of corepressor binding, % at 3.98 µM. 360,000 compounds, 0.35% hits. AID 602229;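 active = inhibition above the mean of all tested compounds plus 3 SD, cut at about 70% in these data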;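 also: higher means lower luciferase signal from less NR2E3 corepressor binding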
# MC4R antagonist: blocks human MC4R cAMP signaling; MC4R-expressing cells, MTII-stimulated cAMP, LANCE TR-FRET; 360,000 compounds, 0.48% hits; P32245; inhibition, % at 6.5 µM;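 active = inhibition above its plate's cutoff, the mean of tested wells on that plate plus 3 SD, cut at about 29% in these data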
#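 System: U2OS cells stably expressing human melanocortin 4 receptor (MC4R). Reagent: Melanotan II challenge after compound preincubation. Doses: 6.5 µM. Times: 30-min compound, 1-h challenge, 1-h detection, room temperature. Measured by: TR-FRET with Eu-cAMP and labeled anti-cAMP, 671 nm. Replicates: singlicate.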
# NR1D1 modulator: Rev-erb alpha (human) modulation. P20393. Rev-erbα–FITC-DNA binding, fluorescence polarization, 90 min. activity, % at 10 µM. 370,000 compounds, 0.79% hits. AID 1259318;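 active = activity above about 14%, limit read from the data; passing the limit was not always enough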
# PG9 Ab binder: small molecules binding HIV-1 gp120 antibody PG9 | 360,000 compounds, 0.43% hits | inhibition, % at 6.7 µM | TR-FRET gp120-PG9 antibody binding; in the data active = inhibition above about 8.5%
# NR2E3 ag confirm: confirmation of human NR2E3 agonists; shares compounds with NR2E3 ag-2; 2,300 compounds, 51% hits; CHO-S mammalian two-hybrid NR2E3-NCOR, luciferase luminescence; inhibition, % at 3.98 µM;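 active = average inhibition above a cutoff equal to the mean inhibition of all tested compounds plus one SD, cut at about 70% in these data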
# VP16 counter: counter-screen for NR2E3 agonists: GAL4-VP16 reporter inhibitors | inhibition, % at 3.98 µM | CHO-S GAL4-VP16 luciferase reporter, luminescence | 2,300 compounds, 29% hits | shares compounds with NR2E3 ag-2;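 active = mean inhibition above a cutoff equal to the average over all tested compounds plus one standard deviation, cut at about 70% in these data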;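 also: luciferase from a UAS reporter driven by GAL4-VP16 transactivation; higher means less reporter light so more repression of VP16 activity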
# A number is an active result; i = inactive; nt = no result given. In the library only some 2.7% were active in any assay of this set; here they are far more common.
SMILES,MC4R ag barr,NR2E3 ag-1,NR2E3 ag-2,MC4R antagonist,NR1D1 modulator,PG9 Ab binder,NR2E3 ag confirm,VP16 counter
COc1cccc(COc2ccccc2C2Nc3ccc(Br)cc3C(=O)N2NC(=O)c2ccncc2)c1 (centres undefined),i,i,i,i,i,i,i,i
COc1ccc(Cl)cc1NC(=O)CN(C)C(=O)c1ccc(N2CCCCCC2)c([N+](=O)[O-])c1,i,i,i,i,i,i,i,i
Cc1csc(NC(=O)c2ccc(Cn3nc(C)c(Br)c3C)o2)n1,i,i,78.5,i,i,i,73.5,i
Cc1ccc(N(O)C(C)(C)C)cc1,i,nt,i,i,i,i,nt,nt
CC(=O)Nc1ccc(S(=O)(=O)NCCSCc2ccccc2Cl)cc1,i,i,71,i,i,i,82,i
CC(C)CNC(=S)N1CCC(c2nc(-c3ccc(F)cc3)no2)CC1,i,i,i,i,i,i,88,i
COc1ccc(CCN2C(=O)CSC2=Nc2ccc(C(C)C)cc2)cc1OC,i,i,i,i,i,i,83,75
Cc1ccc(-c2nc(CS(=O)(=O)CC(=O)N3CCCCCC3)c(C)o2)cc1,i,i,i,i,i,i,i,i
CCOc1ccc(NC(=O)/C=C/c2ccc(OC)cc2)c([N+](=O)[O-])c1,i,i,i,i,i,i,nt,nt
CC1(C(=O)Nc2ccc(Cl)c(Cl)c2)CCN1C(=O)Cc1ccc(-c2ccccc2)cc1 (centres undefined),i,nt,i,i,nt,nt,93,73
Cc1ccc(S(=O)(=O)NCCC2=CCCCC2)cc1C(N)=O,i,i,75,i,i,i,84,i
CCOc1ccccc1CNc1ncnc2ccc(-c3c(C)noc3C)cc12,i,i,82,i,i,i,81,i
O=c1c2ccccc2sn1-c1ccc(Cl)cc1,i,nt,i,i,i,i,i,i
CC1(C(=O)NS(=O)(=O)C2CC2)CCCN(C(=O)c2ccc3c(c2)OCO3)C1 (centres undefined),i,nt,i,i,i,i,nt,nt
NC(=O)c1c(NC(=O)c2ccc([N+](=O)[O-])o2)sc2c1CCCC2,i,i,i,i,i,i,nt,nt
CC(NC(=O)Nc1nnc(C(F)(F)F)s1)(C(F)(F)F)C(F)(F)F,i,i,105.8,i,i,i,100.2,94.0
Cc1cccc(N2C(=O)CC(Sc3nc(C)cc(C)n3)C2=O)c1 (centres undefined),i,i,i,i,i,i,nt,nt
CCNC(=S)NNC(=O)Cn1c(=O)c2c(ncn2CCOC)n(Cc2ccccc2)c1=O,i,i,i,i,i,i,nt,nt
O=C(Nc1cccc(NC(=O)c2c(F)cccc2F)n1)c1c(F)cccc1F,i,i,i,i,i,i,79,i
CSC(=NC#N)N1CCN(C(=NC#N)SC)CC1,i,i,i,i,i,i,nt,nt
C=C[C@]1(C)C=C2C(=O)[C@@]3(O)OC(=O)[C@@]4(CCCC(C)(C)[C@H]34)[C@@]2(O)CC1,nt,nt,92,nt,i,i,91,i
CCc1cc(-c2nnn(CCC3COCCO3)c2CC)ccc1-c1cn(Cc2ccccc2)nn1 (centres undefined),i,nt,76,i,i,i,76,i
CCN(CC)S(=O)(=O)c1ccc(Cl)c(NC(=O)COc2ccc3c(C)cc(=O)oc3c2)c1,i,i,i,i,i,i,nt,nt
COc1ccc(S(=O)(=O)N2N=C(C)Oc3ccccc3C2=O)cc1,i,i,i,i,i,i,nt,nt
Cc1ccc2ccc3ccc(C)nc3c2n1,i,i,92.1,i,i,i,i,i
SMILES,MC4R ag barr,NR2E3 ag-1,NR2E3 ag-2,MC4R antagonist,NR1D1 modulator,PG9 Ab binder,NR2E3 ag confirm,VP16 counter
CCn1nc(C)c(CNC(=O)c2ccc(OC3CCN(Cc4ccccn4)CC3)cc2)c1C,i,nt,79,i,i,i,i,i
CC1CC(C)C(=O)C(C(CC2CC(=O)NC(=O)C2)OC(=O)CC(=O)c2ccccc2)C1 (centres undefined),i,nt,90,i,i,i,99,88
O=C(CN1C(=O)NC2(CCCc3ccccc32)C1=O)NCc1cccs1 (centres undefined),i,i,i,i,i,i,nt,nt
O=C(c1cc(COc2cccc(C(F)(F)F)c2)on1)N1CCC(Oc2cccnc2)CC1,i,i,78,i,i,i,92,75
O=C(CCNS(=O)(=O)c1cccc2nsnc12)Nc1ccc2c(c1)OCCO2,i,i,i,i,i,i,nt,nt
COCC1CCCN(C(=O)c2cc(COc3ccc4ncccc4c3)on2)C1 (centres undefined),i,i,105,i,i,i,94,87
CC1(C(=O)Nc2ccccc2)CCN1C(=O)Cc1ccc(-c2ccccc2)cc1 (centres undefined),i,nt,i,i,i,i,i,i
NC(=O)CC(NC(=O)c1ccc(Br)cc1)c1ccc(N2CCCCCC2)c([N+](=O)[O-])c1 (centres undefined),i,i,i,i,i,i,i,i
CCCCC[C@@H]1C=C(C(=O)O)[C@H](c2ccc(CC)cc2)N1S(=O)(=O)c1ccc(C)cc1,i,nt,i,i,i,i,i,i
CC(=O)c1ccc(N=Nc2ccc(N)cc2)cc1,i,i,i,i,i,i,nt,nt
COc1ccc(CNC(=O)CCS(=O)(=O)c2ccc(Br)cc2)cc1,i,i,i,i,i,i,nt,nt
Cc1ccc2c(c1)[nH]c1c(N3CCN(Cc4ccccc4)CC3)ncnc12,i,i,i,i,i,i,86,74
Cc1cc(CN(C)C(=O)c2cc(COc3ccc4ncccc4c3)on2)on1,i,i,i,i,i,i,73,i
Cc1ccc2[nH]c3c(N4CCN(Cc5ccccc5)CC4)ncnc3c2c1,i,i,79,i,i,i,88,74
O=C(c1cc(COc2ccc3ncccc3c2)on1)N1CCC(O)CC1,i,i,i,i,i,i,nt,nt
NC(=S)N/N=C/c1c(O)ccc2ccccc12,i,i,75,i,i,i,i,i
CC(C)c1c(C(=O)N/N=C/c2ccc(OCc3ccc(F)cc3)cc2)nnn1-c1nonc1N,i,i,i,i,i,i,nt,nt
Cc1nc2c(C(=O)NCCC(C)C)c[nH]n2c(=O)c1Cc1ccccc1F,i,i,100.5,i,i,i,85.6,i
Cc1ccc(N(C(=O)c2ccncc2)C2C=CS(=O)(=O)C2)cc1 (centres undefined),i,i,i,i,i,i,nt,nt
N#Cc1c(NC(=O)c2ccccc2)sc2c1CCC2,i,i,i,i,i,i,nt,nt
O=C(N/N=C/c1cccc(Cl)c1Cl)Nc1ccccc1,i,i,i,i,i,i,nt,nt
